What was measured:
[1] = Drug excretion in Sprague-Dawley rat urine assessed as 3'-O-glucuronide-triclocarban formation at 1 mg/kg, po by LC-MS analysis; type: ADME, organism-based; set-up: dose 1 mg/kg, route oral; conditions: in vivo
[2] = target: T1, UDP-glucuronosyltransferase 2B17 (Homo sapiens, UniProt O75795); experiment: Drug metabolism assessed as human UGT2B17-mediated N'-glucuronide-triclocarban formation expressed in baculovirus infected insect sf9 cells incubated for 5 mins prior to UDPGA addition measured after 5 to 30 mins by LC-UV analysis; type: ADME
T1 sequence (O75795 whole entry): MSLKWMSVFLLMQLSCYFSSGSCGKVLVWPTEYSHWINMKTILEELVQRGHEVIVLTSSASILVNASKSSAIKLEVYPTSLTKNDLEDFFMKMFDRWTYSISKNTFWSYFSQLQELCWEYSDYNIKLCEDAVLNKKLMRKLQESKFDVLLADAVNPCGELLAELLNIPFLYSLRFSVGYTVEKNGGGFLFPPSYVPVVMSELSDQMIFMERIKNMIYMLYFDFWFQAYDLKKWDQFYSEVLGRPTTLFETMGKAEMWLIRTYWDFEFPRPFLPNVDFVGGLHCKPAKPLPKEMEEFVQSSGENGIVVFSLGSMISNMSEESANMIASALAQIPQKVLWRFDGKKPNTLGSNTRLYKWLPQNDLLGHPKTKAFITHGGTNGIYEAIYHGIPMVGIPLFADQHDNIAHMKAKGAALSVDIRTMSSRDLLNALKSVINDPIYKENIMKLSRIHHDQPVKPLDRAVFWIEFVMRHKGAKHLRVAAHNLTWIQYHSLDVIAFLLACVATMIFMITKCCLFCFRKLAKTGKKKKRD
Method in brief: (§1)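 Microsomes or UGT Supersomes (5 µg protein) were held 15 min on ice with alamethicin in 100 mM potassium phosphate pH 7.4. TCC was added at 10 µM (2% DMSO) with 10 mM MgCl2 and 10 mM saccharolactone, pre-warmed 5 min at 37 °C, then started with UDPGA. Samples at 5, 10, 15 and 30 min were quenched in ACN. Product was read by LC-UV at 265 nm; rate came from regression over time, three incubations.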

[3] = Drug excretion in Sprague-Dawley rat urine assessed as N-glucuronide-triclocarban formation at 1 mg/kg, po by LC-MS analysis; type: ADME, organism-based; set-up: dose 1 mg/kg, route oral; conditions: in vivo
Liver microsome [4] = experiment: Drug metabolism in Sprague-Dawley rat liver microsomes assessed as N'-glucuronide-triclocarban formation incubated for 5 mins prior to UDPGA addition measured after 5 to 30 mins by LC-UV analysis; type: ADME; method in brief: as §1
Liver microsome [5] = experiment: Drug metabolism in human liver microsomes assessed as N-glucuronide-triclocarban formation incubated for 5 mins prior to UDPGA addition measured after 5 to 30 mins by LC-UV analysis; type: ADME
Method in brief: (§2)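 Pooled human kidney or liver microsomes (liver: 25 mixed-gender donors), 5 µg protein, in 200 µL 100 mM potassium phosphate pH 7.4. Alamethicin pre-treated on ice 15 min. Final 10 µM TCC (2% DMSO), with 10 mM MgCl2 and 10 mM saccharolactone, preincubated 5 min at 37 °C. Started with UDPGA (20 mM stock). Sampled at 5, 10, 15 and 30 min into ACN containing 1 µM DCC internal standard.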

[6] = Drug metabolism in B6C3F1 mouse liver microsomes assessed as N-glucuronide-triclocarban formation incubated for 5 mins prior to UDPGA addition measured after 30 mins by LC-UV-ESI-MS/MS analysis; type: ADME; conditions: 0.5 h
Method in brief: (§3)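 TCC was incubated at 10 µM (2% DMSO) in 100 mM phosphate pH 7.4 with alamethicin-treated microsomes or Supersomes, 10 mM MgCl2 and 10 mM saccharolactone. After 5 min pre-incubation at 37 °C, UDPGA was added to start the reaction. Protein was raised up to 2 mg/mL. Samples were quenched in ACN with 1 µM DCC internal standard, centrifuged, and N-glucuronides detected by LC-ESI-MS/MS in SRM mode.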

[7] = Drug metabolism in cynomolgus monkey liver microsomes assessed as N'-glucuronide-triclocarban formation incubated for 5 mins prior to UDPGA addition measured after 5 to 30 mins by LC-UV analysis; type: ADME, Macaca fascicularis; method in brief: as §1
[8] = Drug excretion in Sprague-Dawley rat urine assessed as 2'-O-glucuronide-triclocarban formation at 1 mg/kg, po by LC-MS analysis; type: ADME, organism-based; set-up: dose 1 mg/kg, route oral; conditions: in vivo
[9] = target: T2, UDP-glucuronosyltransferase 2B7 (Homo sapiens, UniProt P16662); experiment: Drug metabolism assessed as human UGT2B7-mediated N'-glucuronide-triclocarban formation expressed in baculovirus infected insect sf9 cells incubated for 5 mins prior to UDPGA addition measured after 5 to 30 mins by LC-UV analysis; type: ADME; method in brief: as §1
T2 sequence (P16662 whole entry): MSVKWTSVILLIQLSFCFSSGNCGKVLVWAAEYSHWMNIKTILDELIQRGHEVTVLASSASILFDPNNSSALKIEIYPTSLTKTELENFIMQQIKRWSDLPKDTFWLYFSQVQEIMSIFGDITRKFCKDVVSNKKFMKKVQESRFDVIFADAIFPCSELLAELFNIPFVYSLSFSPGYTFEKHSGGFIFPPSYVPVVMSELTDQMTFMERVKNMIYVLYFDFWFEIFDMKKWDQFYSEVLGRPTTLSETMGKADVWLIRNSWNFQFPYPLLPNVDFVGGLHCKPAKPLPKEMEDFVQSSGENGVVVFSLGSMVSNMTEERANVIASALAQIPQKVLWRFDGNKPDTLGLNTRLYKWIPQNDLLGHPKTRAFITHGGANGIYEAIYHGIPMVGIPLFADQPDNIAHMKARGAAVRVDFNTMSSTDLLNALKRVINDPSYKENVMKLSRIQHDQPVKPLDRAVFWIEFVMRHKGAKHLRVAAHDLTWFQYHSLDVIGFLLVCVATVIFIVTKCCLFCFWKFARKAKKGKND

Liver microsome [10] = experiment: Drug metabolism in human liver microsomes assessed as N-glucuronide-triclocarban formation incubated for 5 mins prior to UDPGA addition measured after 30 mins by LC-UV-ESI-MS/MS analysis; type: ADME; conditions: 0.5 h; method in brief: as §2
[11] = Drug metabolism in cynomolgus monkey liver microsomes assessed as N-glucuronide-triclocarban formation incubated for 5 mins prior to UDPGA addition measured after 30 mins by LC-UV-ESI-MS/MS analysis; type: ADME, Macaca fascicularis; conditions: 0.5 h; method in brief: as §3

Q: Which Drug excretion [1] does the source give for `O=C(Nc1ccc(Cl)cc1)Nc1ccc(Cl)c(Cl)c1` [TRICLOCARBAN] here?
A: The Drug excretion was “metabolite_detected”.

Q: What about the Drug metabolism [2] of the same compound?
A: Its Drug metabolism is “metabolite_not_detected”.

Q: What about the Drug excretion [3] of the same compound?
A: Its Drug excretion is “metabolite_not_detected”.

Q: And the Drug metabolism (Liver microsome [4])?
A: Its Drug metabolism is “metabolite_not_detected”.

Q: And the Drug metabolism (Liver microsome [5])?
A: The Drug metabolism was “metabolite_not_detected”.

Q: And the Drug metabolism [6]?
A: Its Drug metabolism is “metabolite_detected”.

Q: And the Drug metabolism [7]?
A: The Drug metabolism was “metabolite_not_detected”.

Q: What about the Drug excretion [8] of the same compound?
A: Its Drug excretion is “metabolite_detected”.

Q: And the Drug metabolism [9]?
A: Its Drug metabolism is “metabolite_not_detected”.

Q: And the Drug metabolism (Liver microsome [10])?
A: The Drug metabolism was “metabolite_detected”.

Q: What about the Drug metabolism [11] of the same compound?
A: The Drug metabolism was “metabolite_detected”.

— ChEMBL document CHEMBL3525967, “In vitro glucuronidation of the antibacterial triclocarban and its oxidative metabolites” (Drug Metab Dispos, 2012)
